Article PMC3051377 (British Journal of Pharmacology, 2011)

Experiments:
[1] = tested on: G-proteins in GDP-less membranes of CHO-M2 cells; assay: Kinetics of [35S]GTPγS binding to GDP-less membranes; design: species or system Chinese hamster
In short: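 GDP-less CHO-M2 membranes, 30°C. Association of 1 nM [³⁵S]GTPγS was measured after 20 min pre-incubation with buffer or 100 µM agonist, ±50 µM GDP. For dissociation, membranes were preloaded 90 min with 1 nM [³⁵S]GTPγS ±50 µM GDP, then chased with 1 µM GTPγS alone or with agonist. Filtration on glass-fibre filters, scintillation counting. Three experiments in quadruplicate; exponential association/dissociation fits.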

[2] = molecular target: T1, human M2 muscarinic receptor (Homo sapiens, UniProt P08172); assay: Agonist-stimulated [35S]GTPγS binding to membranes from M2 CHO cells; type: biochemical
T1 sequence (P08172 1-466): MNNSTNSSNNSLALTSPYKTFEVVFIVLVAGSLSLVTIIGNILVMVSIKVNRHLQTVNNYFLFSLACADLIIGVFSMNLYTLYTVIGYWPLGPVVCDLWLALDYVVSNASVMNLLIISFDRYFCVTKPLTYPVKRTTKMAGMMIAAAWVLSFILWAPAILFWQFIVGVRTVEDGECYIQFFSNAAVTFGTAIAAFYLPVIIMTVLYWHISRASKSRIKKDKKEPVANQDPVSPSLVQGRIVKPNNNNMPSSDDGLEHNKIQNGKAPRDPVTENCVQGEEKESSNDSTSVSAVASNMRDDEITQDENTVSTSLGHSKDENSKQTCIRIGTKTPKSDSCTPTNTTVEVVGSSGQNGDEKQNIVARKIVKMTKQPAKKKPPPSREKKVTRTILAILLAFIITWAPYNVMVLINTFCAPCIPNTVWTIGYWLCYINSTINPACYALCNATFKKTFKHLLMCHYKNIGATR

[3] = tested on: G-proteins in GDP-less membranes of CHO-M2 cells; assay: Kinetics of [3H]GDP binding to GDP-less membranes; design: species or system Chinese hamster; conditions: 100 nM NMS (Figure 4 right)
In short: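 GDP-less CHO-M2 membranes, 30°C. Association of 500 nM [³H]GDP was measured after 20 min pre-incubation with buffer, 10 or 100 µM agonist, or 0.1 µM antagonist. For dissociation, membranes were prelabelled with 500 nM [³H]GDP for 180 min, then chased with 50 µM GDP alone or with ligand. Slow and fast rate constants came from biphasic fits.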

[4] = molecular target: T2, M2 receptor-G-protein complex (Homo sapiens, UniProt P08172); type: binding
T2 sequence (P08172 1-466): T1 sequence (P08172 1-466)

[5] = molecular target: T1, human M2 muscarinic receptor; assay: Competition of agonists with 1 nM [3H]NMS binding
[6] = molecular target: T2, M2 receptor-G-protein complex; type: binding; conditions: Eqn 8, GDP-less membranes, 1 nM [3H]NMS
Gi/o G-proteins [7] = molecular target: T3, Gi/o G-proteins (Homo sapiens, UniProt P08172); assay: biochemical; type: biochemical, Chinese hamster
T3 sequence (P08172 1-466): T1 sequence (P08172 1-466)

Gs/olf G-proteins [8] = molecular target: T4, Gs/olf G-proteins (Homo sapiens, UniProt P08172); assay: biochemical; type: biochemical, Chinese hamster
T4 sequence (P08172 1-466): T1 sequence (P08172 1-466)

Gq/11 G-proteins [9] = molecular target: T5, Gq/11 G-proteins (Homo sapiens, UniProt P08172); assay: [35S]GTPγS binding to Gq/11 G-proteins; type: biochemical, Chinese hamster; conditions: Gq/11, text
T5 sequence (P08172 1-466): T1 sequence (P08172 1-466)

Gi/o G-proteins [10] = molecular target: T3, Gi/o G-proteins; assay: biochemical; type: binding, Chinese hamster
Gs/olf G-proteins [11] = molecular target: T4, Gs/olf G-proteins; assay: biochemical; type: binding, Chinese hamster
Gq/11 G-proteins [12] = molecular target: T5, Gq/11 G-proteins; type: binding, Chinese hamster; conditions: Gq/11, 10 µM [3H]GDP
[13] = 1 nM [35S]GTPγS, GDP-less membranes, no GDP, no ligand
[14] = NMS (100 nM), presence of 50 µM GDP

SMILES: Nc1nc2c(ncn2[C@@H]2O[C@H](COP(=O)(O)OP(=O)(O)OP(O)(O)=S)[C@@H](O)[C@H]2O)c(=O)[nH]1 [GTPγS, guanosine-5′-γ−thiotriphosphate]
- Beq [1, 13]: 5.66 ± 0.22 fmol·µg^−1protein
- koff [1, 13]: 0.324 ± 0.013 h⁻¹

SMILES: C[N+]1(C)[C@@H]2C[C@@H](OC(=O)[C@H](CO)c3ccccc3)C[C@H]1[C@@H]1O[C@@H]12 [NMS, N-methylscopolamine]
- behaviour in [35S]GTPγS binding ([2]; Figures 1 and 8): inverse agonist
- Beq of [35S]GTPγS ([1]; GDP-less membranes, 50 µM GDP +100 nM NMS): 1.20 ± 0.11 fmol·µg^−1protein
- effect on dissociation kinetics of [35S]GTPγS [1, 14]: did not change
- slowing of association of [35S]GTPγS [1, 14]: 25%
- effect on GDP dissociation [3]: only slightly slows down
- effect on [3H]GDP binding ([4]; 10 µM [3H]GDP, increasing ligand concentration): did not affect
- cooperativity between NMS and GDP ([4]; Figures 6 and 7): neutral

SMILES: O=C1CCCN1CC#CCN1CCCC1 [Oxotremorine]
- EC50 [2]: 1020 nM
- maximal increase of [35S]GTPγS binding (Emax) [2]: 2.8 fold increase
- EMAX [fold over basal] ([2]; 500 pM [35S]GTPγS, 50 µM GDP): 2.78 ± 0.06 fold over basal
- nH ([2]; Hill coefficient, Eqn 2): 0.92 ± 0.03
- flow[%] ([5]; Control (crude membranes), fraction of receptors in low-affinity state): 66 ± 8%
- flow[%] ([5]; GDP-less membranes): 13 ± 4 %
- change of high-affinity KI in GDP-less membranes vs control ([5]; GDP-less vs control membranes): not changed
- Ki ([5]; pKi high, Control (crude membranes)): 11.7 nM
- Ki ([5]; pKi high, GDP-less membranes): 11.2 nM
- Ki ([5]; pKi, +1 µM GTPγS, monophasic): 550 nM
- Ki ([5]; pKi, +50 µM GDP, monophasic): 417 nM
- factor of cooperativity α between binding of [3H]GDP and agonist (pα) ([4]; 10 µM [3H]GDP, GDP-less membranes, n=3): −1.8 ± 0.1
- reduction of agonist affinity by GDP (factor of cooperativity β) [6]: 60 fold
- EC50 (Gi/o G-proteins [7]): 933 nM
- EMAX (Gi/o G-proteins [7]; Gi/o): 2.72 ± 0.05 fold increase over basal binding
- EC50 (Gs/olf G-proteins [8]): 7.41 µM
- EMAX (Gs/olf G-proteins [8]; Gs/olf): 1.53 ± 0.01 fold increase over basal binding
- stimulation of [35S]GTPγS binding (Gq/11 G-proteins [9]): no stimulation
- Kd (Gi/o G-proteins [10]): 11.7 nM
- pα (Gi/o G-proteins [10]; Gi/o, cooperativity between agonist and [3H]GDP binding): −2.1 ± 0.2
- Kd (Gs/olf G-proteins [11]): 10.7 nM
- pα (Gs/olf G-proteins [11]; Gs/olf, cooperativity between agonist and [3H]GDP binding): −0.78 ± 0.08
- effect on [3H]GDP equilibrium binding (Gq/11 G-proteins [12]): no effect
